Compound activity (PubChem BioAssay)
SR-BI HDL uptake = blocks mouse SR-BI lipid uptake from DiI-HDL | ldlA[mSR-BI] CHO cells, DiI-HDL uptake fluorescence, 3 h | inhibition, % at 12.5 µM | 320,000 compounds, 0.96% hits;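 active means mean replicate inhibition of at least 70% and a set share of replicates each scoring 70 or more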
Target sequence (Q61009 whole entry, looked up): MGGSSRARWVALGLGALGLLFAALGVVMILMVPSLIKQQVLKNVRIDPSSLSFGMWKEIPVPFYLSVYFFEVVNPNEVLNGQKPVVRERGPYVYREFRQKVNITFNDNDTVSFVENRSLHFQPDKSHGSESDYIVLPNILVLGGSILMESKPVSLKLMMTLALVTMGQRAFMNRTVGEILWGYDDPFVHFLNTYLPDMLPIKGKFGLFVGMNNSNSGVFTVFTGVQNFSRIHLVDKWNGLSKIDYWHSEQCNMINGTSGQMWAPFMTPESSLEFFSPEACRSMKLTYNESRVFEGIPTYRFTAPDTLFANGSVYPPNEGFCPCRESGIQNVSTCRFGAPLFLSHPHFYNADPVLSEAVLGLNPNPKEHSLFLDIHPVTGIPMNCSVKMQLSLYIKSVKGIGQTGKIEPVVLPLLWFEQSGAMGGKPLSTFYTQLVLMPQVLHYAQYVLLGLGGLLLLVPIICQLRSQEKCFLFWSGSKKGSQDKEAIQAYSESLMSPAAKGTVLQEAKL
GAA850 FXN act = activators of GAA850 frataxin (FXN) promoter | 360,000 compounds, 0.56% hits | AID 540364 | activation, % at 6 µM | HEK293 lucGAA850 FXN promoter luciferase reporter, 24 h; percent of 10 µM SAHA response;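 active means activation above the average of all compounds screened plus 3 SD, cutoff fixed separately per campaign, cut at about 7.5% in these data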
SR-BI uptake up = enhances SR-BI lipid uptake from DiI-HDL | CHO ldlA[mSR-BI] cells, DiI-HDL uptake fluorescence, 3 h; 100 = double the neutral-control signal | activation, % at 12.5 µM | 320,000 compounds, 0.096% hits | AID 504775;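 active means mean replicate activation of at least 60% and every replicate at or above 60%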
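System: CHO ldlA[mSR-BI] cells / Medium: HEPES-buffered (25 mM, pH 7.4) F12 plus 0.5% BSA / Probe or stimulus: labelled HDL, 10 µg/mL / Doses: single compound concentration, delivered by pin transfer / Schedule: 3 h, 37 °C / Measured by: DiI fluorescence, bottom read / Measure: cell-associated DiI fluorescence as measure of HDL uptake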
AHR activator = activators of human aryl hydrocarbon receptor; AHR-responsive luciferase reporter cells, luminescence; P35869; AID 2796; 320,000 compounds, 2.5% hits; activation, % at 5 µM; in the data active means activation above about 47%
GASC-1 inh = blocks human GASC-1 demethylase activity. Q9H3R0. GST-JMJD2C(1-420) H3K9me3 demethylation, DELFIA europium. inhibition, % at 2.35 µM. 330,000 compounds, 0.069% hits. AID 2099;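 active means more than half of a compound's replicate wells show inhibition beyond 50%, single wells judged on their own value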;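 further: signal counts dimethyl H3K9 product captured on neutravidin plate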
A number is an active result. Sampled rows, rich in hits. Any-hit rate of the full collection: about 3.7%.

For Cc1oc(-c2ccccc2)nc1C(=O)N1CCN(c2ccc(F)cc2)CC1 the results were SR-BI HDL uptake inactive, GAA850 FXN act inactive, SR-BI uptake up inactive, AHR activator inactive and GASC-1 inh inactive.
`Cc1cc(-c2ccc(S(=O)(=O)NCc3ccc(Cl)cc3)cc2)on1` gave GAA850 FXN act inactive.
For Cc1cccc(NC(=O)NNC(=O)c2sccc2-n2cccc2)c1 the results were SR-BI HDL uptake inactive, GAA850 FXN act inactive, SR-BI uptake up inactive, AHR activator 53 and GASC-1 inh inactive.
CCOc1cc(C)ccc1OCc1nnc(SCC(=O)c2cccc([N+](=O)[O-])c2)n1CC was read as SR-BI HDL uptake 88.4, GAA850 FXN act inactive, SR-BI uptake up inactive, AHR activator inactive and GASC-1 inh inactive.
Screening Cn1c(CNc2ccccc2O)nc2ccccc21 returned SR-BI HDL uptake inactive, GAA850 FXN act inactive, SR-BI uptake up inactive, AHR activator 76 and GASC-1 inh inactive.
For O=C(CN1CCN(Cc2ccccc2Cl)C1=O)NCc1cccnc1 the results were SR-BI HDL uptake inactive, GAA850 FXN act inactive, SR-BI uptake up inactive, AHR activator inactive and GASC-1 inh inactive.
Screening CCN(CC)CCNC(=O)c1cc2c(s1)-c1ccccc1SC2 returned SR-BI HDL uptake inactive, GAA850 FXN act inactive, SR-BI uptake up inactive, AHR activator inactive and GASC-1 inh inactive.
O=S(=O)(/N=C(/c1ccccc1)N1CCOCC1)c1ccc(F)cc1 was read as GAA850 FXN act inactive, AHR activator inactive and GASC-1 inh inactive.
For CCC(=O)Nc1cccc(-c2cnc3ccccc3n2)c1 the results were SR-BI HDL uptake inactive, GAA850 FXN act inactive, SR-BI uptake up inactive, AHR activator inactive and GASC-1 inh inactive.
Clc1ccc(-c2ccnc(-n3cccc3)n2)s1 was read as SR-BI HDL uptake inactive, GAA850 FXN act inactive, SR-BI uptake up inactive, AHR activator 53 and GASC-1 inh inactive.
`COC(=O)c1oc2ccccc2c1N` gave SR-BI HDL uptake inactive, GAA850 FXN act inactive, SR-BI uptake up inactive, AHR activator 77.0 and GASC-1 inh inactive.
`CCc1nc2c(OCc3ccccc3C(=O)OC)cccn2c1N(C)C(=O)c1cccs1` gave GAA850 FXN act inactive.
Screening COc1cc(C(=O)NNC(=O)CCOc2ccccc2)cc(OC)c1OC returned SR-BI HDL uptake inactive, GAA850 FXN act inactive, SR-BI uptake up inactive, AHR activator inactive and GASC-1 inh inactive.
`Cc1cc(C)n(CCC(=O)N/N=C/c2ccc(O)cc2)n1` gave SR-BI HDL uptake inactive, GAA850 FXN act inactive, SR-BI uptake up inactive, AHR activator inactive and GASC-1 inh inactive.
`Cc1cccc(C(=O)Nc2sc(C)c(-c3ccccc3)c2C#N)c1` gave SR-BI HDL uptake inactive, GAA850 FXN act inactive, SR-BI uptake up inactive, AHR activator 50.0 and GASC-1 inh inactive.
`O=C(Nc1cc(C(F)(F)F)ccc1-n1cncn1)c1cn2ccccc2n1` gave SR-BI HDL uptake inactive, GAA850 FXN act inactive, SR-BI uptake up inactive, AHR activator 78 and GASC-1 inh inactive.
`CC1=C/C(=N\OS(=O)(=O)c2ccccc2)C(C(C)C)=CC1=O` gave SR-BI HDL uptake 83, GAA850 FXN act inactive, SR-BI uptake up inactive, AHR activator inactive and GASC-1 inh inactive.
Screening COc1cccc2c(=O)c3c([nH]c12)OC(C)(C)C3 returned SR-BI HDL uptake inactive, GAA850 FXN act inactive, SR-BI uptake up inactive, AHR activator inactive and GASC-1 inh inactive.
For Cc1nc(C(=O)NC2CCCCC2)sc1C1(C)CC(c2cccc([N+](=O)[O-])c2)=NO1 (configuration not stated) the results were SR-BI HDL uptake 76, GAA850 FXN act inactive, SR-BI uptake up inactive, AHR activator inactive and GASC-1 inh inactive.
COc1ccccc1-n1cc(-c2ccc(Br)cc2)[nH]c1=S was read as SR-BI HDL uptake inactive, GAA850 FXN act inactive, SR-BI uptake up inactive, AHR activator 78 and GASC-1 inh inactive.
`COc1ccccc1N(C)S(=O)(=O)c1ccc(C(=O)NNC(=O)c2ccccc2O)cc1` gave SR-BI HDL uptake 126.1, GAA850 FXN act inactive and SR-BI uptake up inactive.
`COc1cccc(-c2c(NC(=O)c3ccco3)oc3ccccc3c2=O)c1` gave SR-BI HDL uptake inactive, GAA850 FXN act inactive, SR-BI uptake up inactive, AHR activator inactive and GASC-1 inh inactive.
CCc1cc2cc(C)c(C)cc2nc1SCC(=O)NNC(=O)c1ccco1 was read as SR-BI HDL uptake 75.0, GAA850 FXN act inactive, SR-BI uptake up inactive, AHR activator inactive and GASC-1 inh inactive.
Screening CCCCCn1c(=N)n(CC(O)COc2ccccc2OC)c2ccccc21 (configuration not stated) returned SR-BI HDL uptake inactive, GAA850 FXN act inactive, SR-BI uptake up inactive, AHR activator 49 and GASC-1 inh inactive.
CN(Cc1ccccc1NCC(=O)Nc1ccccc1C#N)C1CCCCC1 was read as SR-BI HDL uptake inactive, GAA850 FXN act inactive, SR-BI uptake up inactive, AHR activator inactive and GASC-1 inh inactive.
`CN([C@@H](C(=O)OC(C)(C)C)c1ccccc1)S(=O)(=O)c1cccc(S(=O)(=O)N(C)[C@@H](C(=O)OC(C)(C)C)c2ccccc2)c1` gave SR-BI HDL uptake inactive, GAA850 FXN act inactive, SR-BI uptake up inactive, AHR activator inactive and GASC-1 inh inconclusive.
CCOC(=O)N1CCN(C(=O)CSc2nc3c([nH]c4ccccc43)c(=O)n2C)CC1 was read as GAA850 FXN act inactive, AHR activator 51 and GASC-1 inh inactive.
`COc1ccc(/C=C/C(=O)Nc2cccc(S(=O)(=O)N3CCCC3)c2)cc1OC` gave SR-BI HDL uptake 79.7, GAA850 FXN act inactive, SR-BI uptake up inactive, AHR activator inactive and GASC-1 inh inactive.
Screening Cc1cccn2c(=O)c(C=NCc3ccco3)c(Nc3ccc(SC(F)F)cc3)nc12 returned GAA850 FXN act inactive, AHR activator 49 and GASC-1 inh inactive.
Screening COc1ccc(-c2nc(-c3ccc(Br)cc3)no2)c(OC)c1 returned SR-BI HDL uptake inactive, GAA850 FXN act inactive, SR-BI uptake up inactive, AHR activator 95 and GASC-1 inh inactive.
Screening C/C(=N/NS(=O)(=O)c1ccccc1)c1ccc(Cl)cc1 returned SR-BI HDL uptake inactive, GAA850 FXN act inactive, SR-BI uptake up inactive, AHR activator 53 and GASC-1 inh inactive.
CCOc1ccc(S(=O)(=O)N2CCC(C(=O)OC(C)C(=O)N3CCOCC3)CC2)cc1 (configuration not stated) was read as SR-BI HDL uptake inactive, GAA850 FXN act inactive, SR-BI uptake up inactive, AHR activator inactive and GASC-1 inh inactive.
COCCCNC(=S)Nc1cc2oc3ccccc3c2cc1OC was read as SR-BI HDL uptake 88.1, GAA850 FXN act inactive, SR-BI uptake up inactive and GASC-1 inh inactive.
